Data on three molecules can be found in PMC3517184 (Bioorganic & medicinal chemistry, 2012).

Data set [1] deals with TLR7/8. The experiment in a line: TLR specificity test, NO production induced by R848 in RAW 264.7 cells. The format is cell-based, murine. Conditions: 0.6 μM.
Data set [2] concerns LPS-induced activation of NF-κB. Kind of data set: NF-κB dual luciferase reporter assay in BV-2 microglial cells. The format is cell-based. Put shortly: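 NF-κB dual-luciferase reporter BV-2 microglia are kept in DMEM with 10% FBS, penicillin, streptomycin and puromycin (3 μg/mL). After 24 h seeding, medium is switched to Opti-MEM with 0.5% FBS. Test compound is added, then LPS at 200 ng/mL for 24 h. Dual-Glo luminescence is read, and the firefly/Renilla ratio is taken as NF-κB activity.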
A general note: Reporter assays use an easily measured gene product as a stand-in for the process of interest.

Data set [3] relates to cell viability. The experiment in a line: WST-1 cell viability / toxicity assay. In kind it is cell-based. Conditions: up to 10.0 μM. Put shortly: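 Cells are seeded at 2×10^4 per well and cultured 24 h at 37°C, then moved to serum-free medium with vehicle or test compound at various concentrations for 24 h. Premixed WST-1 reagent is added, and after 30 min at 37°C absorbance is read at 490 nm.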

Data set [4] has as its target T1, TLR3 (Mus musculus, UniProt Q99MB1).
T1 sequence (Q99MB1 26-905): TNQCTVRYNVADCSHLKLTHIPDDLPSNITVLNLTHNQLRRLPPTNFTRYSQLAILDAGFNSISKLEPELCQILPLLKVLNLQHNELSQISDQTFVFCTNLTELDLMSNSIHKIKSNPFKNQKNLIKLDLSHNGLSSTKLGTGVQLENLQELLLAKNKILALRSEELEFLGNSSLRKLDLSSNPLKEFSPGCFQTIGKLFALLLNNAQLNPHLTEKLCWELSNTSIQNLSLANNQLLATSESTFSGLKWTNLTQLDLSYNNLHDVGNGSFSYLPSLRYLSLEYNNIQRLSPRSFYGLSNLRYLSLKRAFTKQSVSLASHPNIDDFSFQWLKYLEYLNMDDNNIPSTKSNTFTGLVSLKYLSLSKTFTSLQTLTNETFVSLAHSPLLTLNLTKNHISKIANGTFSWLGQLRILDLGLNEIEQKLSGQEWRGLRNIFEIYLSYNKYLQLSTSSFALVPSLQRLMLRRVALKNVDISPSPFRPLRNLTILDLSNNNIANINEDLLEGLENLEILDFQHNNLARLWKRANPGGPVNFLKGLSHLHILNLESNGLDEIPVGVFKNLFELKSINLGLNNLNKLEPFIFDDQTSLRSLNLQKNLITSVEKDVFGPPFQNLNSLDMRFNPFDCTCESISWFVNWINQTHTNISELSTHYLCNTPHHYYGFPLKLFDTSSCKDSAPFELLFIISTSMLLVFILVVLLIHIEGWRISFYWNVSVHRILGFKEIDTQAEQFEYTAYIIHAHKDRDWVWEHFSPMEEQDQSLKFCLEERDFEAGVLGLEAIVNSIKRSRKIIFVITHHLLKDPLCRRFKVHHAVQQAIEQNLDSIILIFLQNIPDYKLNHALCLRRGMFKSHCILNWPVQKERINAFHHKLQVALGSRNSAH
Kind of data set: TLR specificity test, NO production induced by poly. In kind it is cell-based, murine. Conditions: 0.6 μM, RAW 264.7 cells, poly(I:C).

For data set [5], the target named is TLR1/TLR2 (Mus musculus, UniProt Q9EPQ1+Q9QUN7). Kind of data set: TLR specificity test, NO production induced by Pam3CSK4 in RAW 264.7 cells. In kind it is cell-based, murine. The note with it: 0.6 μM.
TLR1/TLR2, sequence (Q9EPQ1 26-795): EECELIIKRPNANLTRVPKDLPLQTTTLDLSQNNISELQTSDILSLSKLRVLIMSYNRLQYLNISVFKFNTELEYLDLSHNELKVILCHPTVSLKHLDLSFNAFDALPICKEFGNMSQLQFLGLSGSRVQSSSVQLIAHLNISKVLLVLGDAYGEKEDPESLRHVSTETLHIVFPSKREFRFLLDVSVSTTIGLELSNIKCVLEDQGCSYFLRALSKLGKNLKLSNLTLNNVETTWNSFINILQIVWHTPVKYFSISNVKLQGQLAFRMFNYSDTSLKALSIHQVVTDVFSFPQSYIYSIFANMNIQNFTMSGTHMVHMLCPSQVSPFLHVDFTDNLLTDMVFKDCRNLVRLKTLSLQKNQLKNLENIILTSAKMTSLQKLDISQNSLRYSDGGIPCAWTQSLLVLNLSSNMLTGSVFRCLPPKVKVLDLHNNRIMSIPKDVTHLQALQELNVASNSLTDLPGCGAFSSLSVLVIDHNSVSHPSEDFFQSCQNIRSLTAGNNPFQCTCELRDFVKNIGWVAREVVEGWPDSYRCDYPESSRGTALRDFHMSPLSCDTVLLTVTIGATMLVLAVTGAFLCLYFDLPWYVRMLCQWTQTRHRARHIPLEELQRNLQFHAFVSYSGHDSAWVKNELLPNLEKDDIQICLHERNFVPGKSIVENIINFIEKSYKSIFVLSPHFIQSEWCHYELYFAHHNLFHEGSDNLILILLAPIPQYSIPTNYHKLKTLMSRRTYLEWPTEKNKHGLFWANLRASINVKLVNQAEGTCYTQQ
TLR1/TLR2, sequence (Q9QUN7 25-784): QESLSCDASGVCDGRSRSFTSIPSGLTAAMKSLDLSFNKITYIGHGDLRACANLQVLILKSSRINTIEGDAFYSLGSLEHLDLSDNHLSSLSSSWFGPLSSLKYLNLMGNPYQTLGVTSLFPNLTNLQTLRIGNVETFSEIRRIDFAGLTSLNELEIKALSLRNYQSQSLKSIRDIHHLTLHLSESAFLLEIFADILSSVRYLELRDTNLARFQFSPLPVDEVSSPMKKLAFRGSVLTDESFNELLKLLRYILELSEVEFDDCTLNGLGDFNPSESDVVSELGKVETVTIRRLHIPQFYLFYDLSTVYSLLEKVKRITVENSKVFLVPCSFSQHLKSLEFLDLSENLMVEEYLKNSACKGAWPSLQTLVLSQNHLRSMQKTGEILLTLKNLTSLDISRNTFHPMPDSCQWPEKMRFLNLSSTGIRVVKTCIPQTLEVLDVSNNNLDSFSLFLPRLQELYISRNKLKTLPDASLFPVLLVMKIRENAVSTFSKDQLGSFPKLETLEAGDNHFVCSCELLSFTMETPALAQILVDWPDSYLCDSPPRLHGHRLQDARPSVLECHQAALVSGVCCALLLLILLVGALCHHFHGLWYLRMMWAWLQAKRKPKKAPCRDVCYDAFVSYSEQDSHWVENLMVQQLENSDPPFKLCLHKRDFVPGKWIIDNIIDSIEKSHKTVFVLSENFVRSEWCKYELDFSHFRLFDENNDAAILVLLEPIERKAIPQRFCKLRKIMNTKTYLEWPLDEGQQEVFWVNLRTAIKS
Data set [6] deals with TLR2/TLR6 heterodimer (Mus musculus, UniProt Q9EPW9+Q9QUN7). Kind of data set: TLR specificity test, NO production induced by FSL-1 in RAW 264.7 cells. In kind it is cell-based, murine. The note with it: 0.6 μM.
TLR2/TLR6 heterodimer, sequence (Q9QUN7 25-784): as above
TLR2/TLR6 heterodimer, sequence (Q9EPW9 28-795): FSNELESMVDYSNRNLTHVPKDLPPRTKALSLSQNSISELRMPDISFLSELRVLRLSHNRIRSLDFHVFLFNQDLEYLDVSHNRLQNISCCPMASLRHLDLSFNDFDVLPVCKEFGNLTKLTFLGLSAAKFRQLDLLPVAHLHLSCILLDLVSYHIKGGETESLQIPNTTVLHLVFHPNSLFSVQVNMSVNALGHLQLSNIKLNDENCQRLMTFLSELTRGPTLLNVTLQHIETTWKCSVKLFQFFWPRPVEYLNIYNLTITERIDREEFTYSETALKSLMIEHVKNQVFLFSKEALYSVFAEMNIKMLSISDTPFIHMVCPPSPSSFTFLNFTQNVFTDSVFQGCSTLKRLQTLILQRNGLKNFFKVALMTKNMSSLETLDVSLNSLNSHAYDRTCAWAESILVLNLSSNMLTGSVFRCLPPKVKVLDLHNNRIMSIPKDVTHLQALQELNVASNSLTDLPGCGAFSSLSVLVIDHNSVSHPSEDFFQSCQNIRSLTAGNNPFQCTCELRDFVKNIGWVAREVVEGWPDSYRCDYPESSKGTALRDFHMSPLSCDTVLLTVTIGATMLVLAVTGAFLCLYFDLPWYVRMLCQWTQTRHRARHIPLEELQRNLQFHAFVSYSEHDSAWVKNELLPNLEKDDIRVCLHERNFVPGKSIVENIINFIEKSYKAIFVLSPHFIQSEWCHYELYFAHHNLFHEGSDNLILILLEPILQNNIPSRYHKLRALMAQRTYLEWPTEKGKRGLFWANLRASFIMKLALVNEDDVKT
The subject of data set [7] is LPS-induced NO production in RAW 264.7 macrophage cells. Kind of data set: Inhibition of LPS-induced NO production in RAW 264.7 macrophage cells. The format is cell-based, murine.
For data set [8], the system named is LPS-induced TNF-α production. Kind of data set: LPS-induced TNF-α production in RAW 264.7 cells. In kind it is cell-based, murine. The note with it: ELISA. In short, it runs like this:
(§1)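 RAW 264.7 macrophages are grown in RPMI 1640 with 10% FBS, penicillin and streptomycin at 37°C and 5% CO2. Cells are pretreated with or without LPS, then given test compound (10 mM DMSO stock). After 24 h, supernatants are clarified and cells are lysed, with both stored at −80°C. ELISA measures TNF-α in medium and IL-1β in lysate, with IL-1β normalized to total protein.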
On the technique in general: An ELISA detects its analyte on a solid surface through an enzyme-linked reagent.

Data set [9] relates to LPS-induced IL-1β production. The experiment in a line: LPS-induced IL-1β production in RAW 264.7 cells. The format is cell-based, murine. The note with it: ELISA. In short, it runs like this: as §1

Usually IC50 stands for the concentration needed to halve the response being measured. As to `COC(=O)C(=Cc1ccccc1[N+](=O)[O-])C(=O)OC` [Compound 1, Dimethyl 2-(2-nitrobenzylidene)malonate], in [1], the “inhibition of TLR7/8 signaling (NO production)” value is on record as “negligible inhibition”. The IC50 in data set [2] (Mus musculus, BV-2, 24 h, read-out: IC50, inhibition of LPS-induced NF-κB reporter activity) turned out to be 5.92 ± 0.14 µM. In addition, in data set [3], the “cytotoxicity (WST-1 toxicity assay)” value is given as “did not show significant toxicity”. The “inhibition of TLR3 signaling (NO production)” value in data set [4] is on record as “negligible inhibition”. For the same molecule, in [5], the “inhibition of TLR1/TLR2 signaling (NO production)” value is recorded as “negligible inhibition”. Moreover, in data set [6], the “effect on signal via TLR2/TLR6 heterodimer (NO production)” value is on record as “reduced the signal”.
`COC(=O)C(=Cc1ccccc1)C(=O)OC` [Compound 2, Dimethyl 2-benzylidenemalonate]: the “decrease of activity relative to 1 (NO production)” value in data set [7] (absence of any substituent on the benzene ring) is recorded as “greater than 2 fold”.
`COC(=O)C(Cc1ccccc1[N+](=O)[O-])C(=O)OC` [Compound 22, Dimethyl 2-(2-nitrobenzyl) malonate]: the “effect on TNF-α production” value in data set [8] was “did not affect”. Also, in data set [9], the “effect on IL-1β production” value was “did not affect”. For the same molecule, the “inhibition of LPS-induced NO production” value in data set [7] (RAW 264.7 cells, at the tested concentrations (Figure 1A)) was “negligible inhibition”. The “effect on LPS-induced NF-κB activation” value in [2] (BV-2 cells, concentrations up to 10 μM) is “did not alter”.
